{"source": "ChEMBL document CHEMBL5360543", "about": "“Designed multiple ligands for the treatment of type 2 diabetes mellitus and its complications: Discovery of (5-arylidene-4-oxo-2-thioxothiazolidin-3-yl)alkanoic acids active as novel dual-targeted PTP1B/AKR1B1 inhibitors” (Eur J Med Chem, 2023)"}
{"target": "Aldo-keto reductase family 1 member B1 (Homo sapiens, UniProt P15121)", "test": "Inhibition of human recombinant AKR1B1 expressed in Escherichia coli BL21(DE3)pLysS using L-idose as substrate by NADPH oxidation based absorbance analysis", "units": {"IC50": "nM"}}
{"smiles": "O=C(O)CCN1C(=O)/C(=C/c2ccc(OCCCOc3ccccc3)cc2)SC1=S", "IC50": 3900}
{"smiles": "O=C(O)CN1C(=O)/C(=C/c2ccc(OCCCOc3ccccc3)cc2)SC1=S", "IC50": 220}
{"smiles": "O=C(O)CN1C(=O)/C(=C/c2cccc(OCCCc3ccccc3)c2)SC1=S", "IC50": 50}
{"target": "T1, Tyrosine-protein phosphatase non-receptor type 1 (Homo sapiens) (UniProt P18031)", "T1 sequence (whole entry)": "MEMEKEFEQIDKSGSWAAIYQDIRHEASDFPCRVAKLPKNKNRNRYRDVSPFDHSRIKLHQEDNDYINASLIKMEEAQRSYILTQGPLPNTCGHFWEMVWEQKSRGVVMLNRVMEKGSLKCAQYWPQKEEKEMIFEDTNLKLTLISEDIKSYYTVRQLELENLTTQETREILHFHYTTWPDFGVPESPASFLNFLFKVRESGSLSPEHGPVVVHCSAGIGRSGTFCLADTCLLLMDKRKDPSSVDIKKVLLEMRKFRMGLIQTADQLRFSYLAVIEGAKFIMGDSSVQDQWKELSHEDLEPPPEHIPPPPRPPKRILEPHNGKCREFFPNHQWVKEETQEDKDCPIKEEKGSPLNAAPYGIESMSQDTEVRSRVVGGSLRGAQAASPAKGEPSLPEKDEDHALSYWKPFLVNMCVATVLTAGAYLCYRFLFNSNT", "test": "Inhibition of N-terminal polyHis-tagged human PTP1B1 (1 to 303 residues) expressed in Escherichia coli BL21(DE3)pLysS assessed as enzyme residual activity using pNPP as substrate at 5 uM by spectrophotometric analysis", "how_it_was_run": "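His-tagged human PTP1B (1–303) from E. coli BL21(DE3)pLysS, assayed in 0.075 M β,β-dimethylglutarate pH 7.0 with 1 mM EDTA, 0.1 mM DTT and pNPP. Reaction stopped with 0.1 M KOH; p-nitrophenol read at 400 nm. IC50 from 15–16 inhibitor concentrations in triplicate, normalized to control, fitted by nonlinear regression. Single-point residual activity at 5 µM.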", "units": {"Activity": "%"}}
{"smiles": "O=C(O)CCN1C(=O)/C(=C/c2ccc(OCCCOc3ccccc3)cc2)SC1=S", "Activity": 74.4}
{"smiles": "O=C(O)CN1C(=O)/C(=C/c2ccc(OCCCOc3ccccc3)cc2)SC1=S", "Activity": 87.6}
{"smiles": "O=C(O)CN1C(=O)/C(=C/c2cccc(OCCCc3ccccc3)c2)SC1=S", "Activity": 81}
